In general, AC50 refers to the midpoint of the concentration-response curve, whichever way the signal moves.

The values below come from PubChem BioAssay AID540339 (Broad Institute, 2011).

Activity calls are given as the source filed them.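 Rule for the calls: active = compounds that lower cell viability signal with a fitted half-maximal concentration within ten times the top tested dose; inconclusive = flat curve inhibiting 30 to 70%, or an unreliable fit; inactive = the rest.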

In experiment [1] the test system is MALME3 melanoma viability, CellTiter-Glo luminescence, 24 h. Description: growth inhibition of MALME3 cells – cell-based, CellTiter-Glo, dry powder samples, orthogonal assay for MITF inhibitor project, dose response (AID 540339). A digest of the protocol:
(§1)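 Assay system: MALME3 melanoma cells / Dosing: pinned compound dose series / Incubation: 24 h compound at 37 °C, then 5 min reagent, RT / Measured by: CellTiter-Glo luminescence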

Experiment in experiment [2]: as above
To be noted: MALME3 melanoma viability, CellTiter-Glo luminescence, 24 h; at 35 µM (top of the series). A digest of the protocol: as §1
On the technique in general: Cellular ATP, detected with luciferase, serves as a proxy for viable cell number.

As for `O=C(COc1ccccc1)N/N=C/c1ccc([N+](=O)[O-])o1`, the AC50 in experiment [1] was 19.1 µM.
Take `Cc1[nH]c2ccccc2c1C(=O)CCl`: the AC50 in experiment [1] is 31.8 µM.
Turning to `CC1=NNC(=O)/C1=C\c1cn(-c2ccccc2)nc1-c1ccc(F)cc1`, the AC50 in experiment [1] is 36.5 µM.
As to `Cc1ccc(C(=O)N/N=C/c2ccc([N+](=O)[O-])s2)cc1`, in experiment [1], the AC50 was 14.8 µM.
Regarding `Cc1ccc(C(C)C)c(OCc2nn(CC(=O)c3ccc(Cl)cc3)c3[n+]2CCCCC3)c1`, in experiment [1], the AC50 was 23.1 µM.
In the case of `N=c1n(CCN2CCCC2)c2ccccc2n1CC(O)c1ccc(Cl)c(Cl)c1` (stereo unspecified), the AC50 in experiment [1] was 18.6 µM.
Still for that read-out and setting: with `CCN(CC)CCNC(=O)c1c(C)n(-c2ccccc2)c2cc(Br)c(OC)cc12` the figure was 34.1 µM.
On to `CCN1CCCC1CNC(=O)c1ccc2c(c1)NC(=O)/C(=C\c1ccc(C)cc1)S2` (stereo unspecified), for which the AC50 in experiment [1] is 20 µM.
For `O=C(Nc1ccc(N2CCN(C(=O)c3ccccc3)CC2)cc1)c1ccc([N+](=O)[O-])o1`, the AC50 in experiment [1] is 16.7 µM.
In the case of `C=CCNC1=C(Cl)C(=O)c2ccccc2C1=O`, in experiment [1], the AC50 was 8.93 µM.
Regarding `CC1CCN(CC(CS(=O)(=O)c2ccc([N+](=O)[O-])cc2)N2CCC(C)CC2)CC1` (stereo unspecified), the AC50 in experiment [1] is 18.6 µM.
Take `CN(C)CCCNC(=O)/C(=C\c1ccc(-c2ccc(Br)cc2)o1)NC(=O)c1ccccc1`: the AC50 in experiment [1] is 17.4 µM.
Consider `COc1cc(/C=N/NC(N)=O)c(Br)cc1OCC(=O)Nc1ccccc1C`, for which the AC50 in experiment [1] is 32.8 µM.
Consider `CCN1c2ccccc2NC2N=C(OC)C(c3ccccc3)C21` (stereo unspecified), for which the AC50 in experiment [1] is 7.91 µM.
In the case of `CCN1CCN(C2=C(NS(=O)(=O)c3ccc(Br)cc3)C(=O)c3ccccc3C2=O)CC1`, the AC50 in experiment [1] is 17.7 µM.
As for `O=C(CNc1cccc2ccccc12)N/N=C/c1ccc([N+](=O)[O-])o1`, in experiment [1], the AC50 was 20 µM.
Take `O=C(Cn1ncc(Cl)c(Cl)c1=O)N1CCc2ccccc21`: the AC50 in experiment [1] was 5.07 µM.
Consider `COc1cc2c(cc1OC)C(c1ccccc1)N(C(=O)CCl)CC2` (stereo unspecified), for which, in experiment [1], the AC50 is 18 µM.
The same measure, in the same setting: the same measure for `CC1(C)CC(NC(=O)c2ccc(Cl)c(S(=O)(=O)N(Cc3ccccc3)c3ccccc3)c2)CC(C)(C)N1`: 17.4 µM; for `O=c1c(Cl)c2oc3ccccc3nc-2c2ccccc12`: 18.2 µM.
On to `CC1CCCCC1NC(=O)/C(C#N)=C/C=C/c1ccccc1[N+](=O)[O-]` (stereo unspecified), for which the activity change, negative = inhibition in experiment [2] was 2.17% (inactive).
Consider `Cc1nc2ccccc2n1/N=C/c1ccc([N+](=O)[O-])s1`, for which the AC50 in experiment [1] is 10.3 µM.
Regarding `CC(C)C(CCNC1CCN(C)CC1)c1ccc(Cl)cc1` (stereo unspecified), the AC50 in experiment [1] is 4.04 µM.
Regarding `COc1ccc(S(=O)(=O)N(C(C)=O)c2ccc(OC(C)=O)c3ccccc23)cc1[N+](=O)[O-]`, the AC50 in experiment [1] is 4.21 µM.
As for `O=C(Nc1ccc(-c2nc3ncccc3o2)cc1)c1ccc([N+](=O)[O-])o1`, in experiment [1], the AC50 was 14.5 µM.
Turning to `CC1CN(C(=O)CCC(=O)NCCCN2CCC(Cc3ccccc3)CC2)c2cc(Cl)ccc2O1` (stereo unspecified), the AC50 in experiment [1] is 29.9 µM.
